Activity calls are given as the source filed them. The calls are words filed in the database; no cut-off is given here.
Legend:
[1] = biological target: T1, Prostaglandin G/H synthase 2 (Homo sapiens, UniProt P35354); experiment: Inhibition of COX-2 (unknown origin) by chemiluminescence assay
T1 sequence (P35354 whole entry): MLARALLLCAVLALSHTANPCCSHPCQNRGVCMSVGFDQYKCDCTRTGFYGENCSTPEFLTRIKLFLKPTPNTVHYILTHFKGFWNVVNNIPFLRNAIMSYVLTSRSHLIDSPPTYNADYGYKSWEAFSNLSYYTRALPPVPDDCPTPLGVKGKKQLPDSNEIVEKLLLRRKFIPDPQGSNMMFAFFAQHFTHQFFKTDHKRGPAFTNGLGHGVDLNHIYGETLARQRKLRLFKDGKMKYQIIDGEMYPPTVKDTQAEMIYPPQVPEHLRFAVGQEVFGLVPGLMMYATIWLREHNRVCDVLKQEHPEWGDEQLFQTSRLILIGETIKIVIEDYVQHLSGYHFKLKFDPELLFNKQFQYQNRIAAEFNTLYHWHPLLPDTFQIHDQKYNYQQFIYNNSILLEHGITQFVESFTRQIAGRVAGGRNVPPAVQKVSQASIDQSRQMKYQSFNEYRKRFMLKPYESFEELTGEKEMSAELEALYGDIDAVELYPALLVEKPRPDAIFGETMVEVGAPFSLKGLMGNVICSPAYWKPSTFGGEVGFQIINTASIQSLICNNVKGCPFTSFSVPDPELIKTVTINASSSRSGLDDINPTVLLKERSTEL

RAW264.7 = experiment: Inhibition of LPS-induced COX-2 expression in mouse RAW264.7 cells at >0.5 uM treated for 15 mins before LPS challenge measured after 18 hrs by Western blot analysis; format: functional, cell-based
Outline: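 RAW 264.7 cells (5×10^5) incubated 24 h in 12-well plates. Compound pretreatment at 0.5, 1.0 or 1.5 µM for 15 min, then LPS 1 µg/mL for 18 h. Cells lysed in lysis buffer. COX-2 protein detected by Western immunoblot.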

A549 = experiment: Antitumor activity against human A549 cells assessed as inhibition of cell proliferation after 48 hrs by MTT assay; format: functional, cell-based; conditions: A549, 48 h
Outline: (§1)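 Cells grown to log phase in RPMI 1640 with 10% FBS, seeded at 2×10^4 cells/mL and preincubated 24 h at 37 °C, 5% CO2. Compounds at preset concentrations added (6 wells), celecoxib as positive reference, 48 h exposure. MTT (2.5 mg/mL in PBS) for 4 h, then SDS/isobutanol/HCl extraction overnight at 37 °C. OD read at 570 nm. Triplicate wells per concentration, at least three independent runs.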

[2] = biological target: T2, Prostaglandin G/H synthase 2 (Mus musculus, UniProt Q05769); experiment: Inhibition of COX-2 in mouse RAW264.7 cells assessed as decrease in LPS-induced PGE2 production; format: cell-based
T2 sequence (Q05769 whole entry): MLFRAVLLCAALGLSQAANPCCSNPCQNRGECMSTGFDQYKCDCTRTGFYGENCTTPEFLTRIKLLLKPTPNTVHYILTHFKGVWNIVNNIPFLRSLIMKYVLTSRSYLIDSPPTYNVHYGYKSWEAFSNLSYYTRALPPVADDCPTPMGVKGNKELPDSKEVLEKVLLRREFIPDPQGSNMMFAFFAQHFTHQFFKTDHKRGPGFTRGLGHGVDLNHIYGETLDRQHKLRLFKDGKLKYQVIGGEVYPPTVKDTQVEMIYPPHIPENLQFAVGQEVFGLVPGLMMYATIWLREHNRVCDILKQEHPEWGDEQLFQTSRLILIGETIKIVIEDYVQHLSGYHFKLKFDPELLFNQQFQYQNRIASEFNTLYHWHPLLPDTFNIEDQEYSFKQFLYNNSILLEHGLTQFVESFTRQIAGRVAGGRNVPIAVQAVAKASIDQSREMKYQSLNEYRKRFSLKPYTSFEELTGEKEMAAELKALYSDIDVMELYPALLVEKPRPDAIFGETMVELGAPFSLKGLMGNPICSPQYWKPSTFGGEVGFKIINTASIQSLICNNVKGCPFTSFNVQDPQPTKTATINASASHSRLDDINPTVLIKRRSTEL

B16-F10 = experiment: Antitumor activity against mouse B16F10 cells assessed as inhibition of cell proliferation after 48 hrs by MTT assay; format: functional, cell-based; conditions: B16-F10, 48 h; outline: as §1
MCF7 = experiment: Antitumor activity against human MCF7 cells assessed as inhibition of cell proliferation after 48 hrs by MTT assay; format: functional, cell-based; conditions: MCF7, 48 h; outline: as §1
[3] = biological target: Prostaglandin G/H synthase 1 (Homo sapiens, UniProt P23219); experiment: Inhibition of COX-1 (unknown origin) by chemiluminescence assay
Chain of Prostaglandin G/H synthase 1 (P23219 whole entry): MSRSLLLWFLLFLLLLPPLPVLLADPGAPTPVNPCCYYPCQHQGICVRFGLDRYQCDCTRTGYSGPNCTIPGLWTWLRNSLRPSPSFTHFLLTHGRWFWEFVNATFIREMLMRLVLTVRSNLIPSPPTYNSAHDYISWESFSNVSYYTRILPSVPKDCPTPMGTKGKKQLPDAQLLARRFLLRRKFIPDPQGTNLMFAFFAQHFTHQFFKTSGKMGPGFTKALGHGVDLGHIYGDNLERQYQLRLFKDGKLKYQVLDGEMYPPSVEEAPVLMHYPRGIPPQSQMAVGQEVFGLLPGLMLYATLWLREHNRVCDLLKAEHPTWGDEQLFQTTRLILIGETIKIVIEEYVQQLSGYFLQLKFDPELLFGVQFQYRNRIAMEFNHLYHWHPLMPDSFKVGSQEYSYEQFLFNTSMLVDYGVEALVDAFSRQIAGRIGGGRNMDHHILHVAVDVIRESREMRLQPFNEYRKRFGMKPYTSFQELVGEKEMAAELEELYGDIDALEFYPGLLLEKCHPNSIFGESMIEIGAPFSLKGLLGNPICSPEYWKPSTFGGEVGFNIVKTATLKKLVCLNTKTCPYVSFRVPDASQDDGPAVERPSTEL

CCCCNC(=O)/C=C/c1c(/C=C/c2ccc(OC)cc2)cc(OC)cc1OC
IC50 [1]: 1.02 µM
inhibition (RAW264.7): Active
IC50 (A549): 1.88 µM
IC50 [2]: 0.28 µM
IC50 (B16-F10): 2.08 µM
IC50 (MCF7): 1.33 µM
IC50 [3]: > 50 µM

C=CCN(CC=C)C(=O)/C=C/c1c(/C=C/c2ccc(OC)cc2)cc(OC)cc1OC
IC50 [1]: 8.01 µM
IC50 (A549): 5.89 µM
IC50 [2]: 3.28 µM
IC50 (B16-F10): 8.18 µM
IC50 (MCF7): 3.22 µM
IC50 [3]: 35 µM

COc1ccc(/C=C/c2cc(OC)cc(OC)c2/C=C/C(=O)NCC(C)C)cc1
IC50 [1]: 15.1 µM
IC50 (A549): 10.4 µM
IC50 [2]: 6.12 µM
IC50 (B16-F10): 12.7 µM
IC50 (MCF7): 5.29 µM
IC50 [3]: > 50 µM

COc1ccc(/C=C/c2cc(OC)cc(OC)c2/C=C/C(=O)Nc2cc(OC)c(OC)c(OC)c2)cc1
IC50 [1]: 6.66 µM
IC50 (A549): 5.14 µM
IC50 [2]: 2.1 µM
IC50 (B16-F10): 8.15 µM
IC50 (MCF7): 7.01 µM
IC50 [3]: > 50 µM

CCCNC(=O)/C=C/c1c(/C=C/c2ccc(OC)cc2)cc(OC)cc1OC
IC50 [1]: 6.75 µM
IC50 (A549): 5.17 µM
IC50 [2]: 2.08 µM
IC50 (B16-F10): 9.08 µM
IC50 (MCF7): 5.61 µM
IC50 [3]: > 50 µM

Source: ChEMBL document CHEMBL2331353, “Synthesis and biological evaluation of some novel resveratrol amide derivatives as potential anti-tumor agents” (Eur J Med Chem, 2013)
